# Assays:
# Mus musculus [1] = species on record: Mus musculus; assay: Average survival days at the dose 10x2 mg/ kg in mice bearing the L1210 Leukemia; type: functional
# Outline: (§1)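 CD2F1 female mice with implanted L1210 leukemia; each compound given ip as a suspension, twice daily for 6 consecutive days, starting 24 h after tumor implantation; 5-10 mice per group. Read-out is mean survival time, counting only mice dying before day 60. Body weight change is recorded from onset to end of therapy.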
# Mus musculus [2] = species on record: Mus musculus; assay: Average change in body weight from onset to termination of therapy in mice bearing the L1210 Leukemia(dose 15x2 mg/ kg ); type: functional
# Outline: (§2)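 Female CD2F1 mice carried implanted L1210 leukemia. Drug was given ip in suspension twice daily for 6 consecutive days, beginning 24 h after implantation, with 5–10 mice per group. The value is the average percent body-weight change from onset to termination of therapy.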
# Mus musculus [3] = species on record: Mus musculus; assay: Average survival days at the dose 20 mg/ kg in mice bearing the L1210 Leukemia
# Mus musculus [4] = species on record: Mus musculus; assay: Effect of compound on mice bearing the L1210 Leukemia expressed as T/C percent treated/control)-dose 20x2 mg/ kg; type: functional
# Mus musculus [5] = species on record: Mus musculus; assay: Average survival days at the dose 30x2 mg/ kg in mice bearing the L1210 Leukemia; type: functional; outline: as §1
# Mus musculus [6] = species on record: Mus musculus; assay: Average change in body weight from onset to termination of therapy in mice bearing the L1210 Leukemia(dose 30x2 mg/ kg ); type: functional; outline: as §2
# Mus musculus [7] = species on record: Mus musculus; assay: Average survival days at the dose 15x2 mg/ kg in mice bearing the L1210 Leukemia; type: functional; outline: as §1
# Mus musculus [8] = species on record: Mus musculus; assay: Effect of compound on mice bearing the L1210 Leukemia expressed as T/C percent treated/control)-dose 20 mg/ kg; type: functional; conditions: at 20 mg/kg
# Mus musculus [9] = species on record: Mus musculus; assay: Average change in body weight from onset to termination of therapy in mice bearing the L1210 Leukemia(dose 20x2 mg/ kg ); type: functional; outline: as §2
# Mus musculus [10] = species on record: Mus musculus; assay: Effect of compound on mice bearing the L1210 Leukemia expressed as T/C percent treated/control)-dose 15x2 mg/ kg; type: functional
# Mus musculus [11] = species on record: Mus musculus; assay: Effect of compound on mice bearing the L1210 Leukemia expressed as T/C percent treated/control)-dose 10x2 mg/ kg; type: functional
# Mus musculus [12] = species on record: Mus musculus; assay: Average change in body weight from onset to termination of therapy in mice bearing the L1210 Leukemia(dose 10x2 mg/ kg ); type: functional; outline: as §2
# Mus musculus [13] = species on record: Mus musculus; assay: Average survival days at the dose 20x2 mg/ kg in mice bearing the L1210 Leukemia; type: functional; outline: as §1
# Mus musculus [14] = species on record: Mus musculus; assay: Effect of compound on mice bearing the L1210 Leukemia expressed as T/C percent treated/control)-dose 30x2 mg/ kg; type: functional
# Mus musculus [15] = species on record: Mus musculus; assay: Average change in body weight from onset to termination of therapy in mice bearing the L1210 Leukemia(dose 20 mg/ kg ); type: functional; conditions: at 20 mg/kg
# Outline: (§3)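 L1210 leukemia in CD2F1 mice. Drug was given ip as a suspension once daily for 6 consecutive days, starting 24 h after tumor implantation, with 5–10 mice per group. The value is the average body-weight change from onset to termination of therapy, in percent.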
# Mus musculus [16] = species on record: Mus musculus; assay: Average change in body weight from onset to termination of therapy in mice bearing the L1210 Leukemia(dose 10 mg/ kg ); type: functional; conditions: at 10 mg/kg; outline: as §3
# Mus musculus [17] = species on record: Mus musculus; assay: Average survival days at the dose 40 mg/ kg in mice bearing the L1210 Leukemia; type: functional
# Mus musculus [18] = assay: Effect of compound on mice bearing the L1210 Leukemia expressed as T/C percent treated/control)-dose 10 mg/kg; type: functional
# Mus musculus [19] = species on record: Mus musculus; assay: Average change in body weight from onset to termination of therapy in mice bearing the L1210 Leukemia(dose 40 mg/ kg ); type: functional; conditions: at 40 mg/kg; outline: as §3
# Mus musculus [20] = species on record: Mus musculus; assay: Average change in body weight from onset to termination of therapy in mice bearing the L1210 Leukemia(dose 40x2 mg/ kg ); type: functional; outline: as §2
# Mus musculus [21] = species on record: Mus musculus; assay: Effect of compound on mice bearing the L1210 Leukemia expressed as T/C percent treated/control)-dose 40x2 mg/ kg; type: functional
# Mus musculus [22] = species on record: Mus musculus; assay: Average change in body weight from onset to termination of therapy in mice bearing the L1210 Leukemia(dose 60 mg/ kg ); type: functional; conditions: at 60 mg/kg; outline: as §3
# Mus musculus [23] = species on record: Mus musculus; assay: Average survival days at the dose 40x2 mg/ kg in mice bearing the L1210 Leukemia; type: functional; outline: as §1
# Mus musculus [24] = species on record: Mus musculus; assay: Effect of compound on mice bearing the L1210 Leukemia expressed as T/C percent treated/control)-dose 60 mg/ kg; type: functional; conditions: at 60 mg/kg
# Mus musculus [25] = species on record: Mus musculus; assay: Average survival days at the dose 60 mg/ kg in mice bearing the L1210 Leukemia
# Mus musculus [26] = species on record: Mus musculus; assay: Effect of compound on mice bearing the L1210 Leukemia expressed as T/C percent treated/control)-dose 40 mg/ kg; type: functional; conditions: at 40 mg/kg
SMILES,Average survival (Mus musculus [1]) [days],Average change in body weight (Mus musculus [2]) [%],T/C (Mus musculus [4]) [%],Average survival (Mus musculus [5]) [days],Average change in body weight (Mus musculus [6]) [%],Average survival (Mus musculus [7]) [days],T/C (Mus musculus [8]) [%],Average change in body weight (Mus musculus [9]) [%],T/C (Mus musculus [10]) [%],T/C (Mus musculus [11]) [%],Average change in body weight (Mus musculus [12]) [%],Average survival (Mus musculus [13]) [days],T/C (Mus musculus [14]) [%],Average change in body weight (Mus musculus [15]) [%],Average survival (Mus musculus [17]) [days],T/C (Mus musculus [18]) [%],Average change in body weight (Mus musculus [19]) [%],other results
N/C(S)=N/N=C/c1ccc(N)cn1,17.6,-7.7,185,6.9,-16,16.8,140,-12.3,221,232,-3.8,14,91,-2.8,–,–,–,Average survival (Mus musculus [3]): 11 days
Cc1cc(/C=N/N=C(/N)S)ncc1NO,–,–,–,–,–,–,–,–,–,–,–,–,–,–,10.6,136,–,Average change in body weight (Mus musculus [16]): -2.7%
Cc1cc(/C=N/N=C(/N)S)ncc1N,18.6,-7.1,236,14.4,-12.4,21,138,-12.1,276,245,1.4,17.9,190,-7,10.8,–,–,–
N/C(S)=N/N=C/c1ccc(O)cn1,–,–,–,–,–,–,–,–,–,–,–,–,–,–,10.4,133,2,–
Cc1ccnc(/C=N/N=C(/N)S)c1N,14.8,–,222,17.6,-2.4,–,–,-3.8,–,195,1.4,16.9,232,–,–,–,–,Average change in body weight (Mus musculus [20]): -8.1%; T/C (Mus musculus [21]): 255%; Average change in body weight (Mus musculus [22]): 2%; Average survival (Mus musculus [23]): 19.4 days; T/C (Mus musculus [24]): 190%; Average survival (Mus musculus [25]): 14.9 days
NC(=S)N/N=C/c1ncccc1N [TRIAPINE],18.7,-3.3,192,7.3,-12.8,19.8,–,-12.4,262,246,-6.4,14.6,96,–,14.6,–,-5.9,T/C (Mus musculus [26]): 187%
